Test results from ChEMBL document CHEMBL1142487, “Design, synthesis, and structure-activity relationship of novel opioid kappa-agonists” (Bioorg Med Chem, 2008).
The source made the active and inactive calls. The rule behind the calls is not given here.

How the values were obtained:
[1] = target: Mu-type opioid receptor (Mus musculus) (UniProt P42866); experiment: Equilibrium constant, ratio of IC50 for mu opioid receptor in ddy mouse vas deferens in presence of 30 nM naloxone to IC50 for mu opioid receptor in ddy mouse vas deferens
Procedure, shortened: (§1)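 Electrically stimulated ddY mouse vas deferens was held in Krebs-Henseleit at 37 °C under 95% O2/5% CO2. Tissue was preincubated 20 min with antagonist before the test agonist: naloxone 30 nM (μ), NTI 10 nM (δ), or nor-BNI 10 nM (κ). IC50s were compared with and without antagonist. Ke = [antagonist]/(IC50 ratio − 1).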

[2] = target: Kappa-type opioid receptor (Mus musculus) (UniProt P33534); experiment: Equilibrium constant, ratio of IC50 for kappa opioid receptor in ddy mouse vas deferens in presence of 10 nM nor-BNI to IC50 for kappa opioid receptor in ddy mouse vas deferens; procedure, shortened: as §1
[3] = system: Mus musculus; experiment: Inhibition of acetic acid-induced writhing in sc dosed mouse up to 180 mins administered 15 mins before acetic acid challenge; type: functional, organism-based
[4] = system: Mus musculus; experiment: Antinociceptive activity in po dosed mouse assessed as inhibition of acetic acid-induced writhing administered 15 mins before acetic acid challenge; type: functional
Procedure, shortened: (§2)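 Male mice (5 weeks old) received test compound sc into the rostral back or po, 15 min before ip 0.6% aqueous acetic acid (0.1 mL/10 g). Writhes were counted over 10 min, starting 10 min after the acid. […] The po/sc ED50 ratio was calculated.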

[5] = system: Mus musculus; experiment: Ratio of ED50 for acetic acid-induced writhing in po dosed mouse to ED50 for acetic acid-induced writhing in sc dosed mouse; type: functional; procedure, shortened: as §2
[6] = target: Delta-type opioid receptor (Mus musculus) (UniProt P32300); experiment: Equilibrium constant, ratio of IC50 for delta opioid receptor in ddy mouse vas deferens in presence of 10 nM Naltrindole to IC50 for delta opioid receptor in ddy mouse vas deferens; procedure, shortened: as §1
[7] = system: Mus musculus; experiment: Antinociceptive activity in sc dosed mouse assessed as inhibition of acetic acid-induced writhing administered 15 mins before acetic acid challenge; type: functional; procedure, shortened: as §2
[8] = target: Kappa-type opioid receptor (Mus musculus, UniProt P33534); experiment: Agonist activity at kappa opioid receptor in ddy mouse vas deferens assessed as inhibition of electric stimulation-induced contraction; type: functional, tissue-based
[9] = target: Kappa-type opioid receptor (Mus musculus) (UniProt P33534); experiment: Agonist activity at kappa opioid receptor in ddy mouse vas deferens assessed as inhibition of electric stimulation-induced contraction at 1 uM; type: functional, tissue-based

Row | Compound | Ke [1] | Ke [2] | Activity [3] | ED50 [4] | Ratio ED50 [5] | Ke [6] | ED50 [7] | IC50 [8] | inhibition [9]
1 | CN(C(=O)/C=C/C1CCCCC1)[C@@H]1CC[C@@]2(O)[C@H]3Cc4ccc(O)c5c4[C@@]2(CCN3CC2CC2)[C@H]1O5 | 5710 nM | 1.08 nM | Active | 0.071 mg/kg | 17 | 143 nM | 0.004 mg/kg | 0.457 nM | 
2 | CN(C(=O)/C=C/c1ccsc1)[C@@H]1CC[C@@]2(O)[C@H]3Cc4ccc(O)c5c4[C@@]2(CCN3CC2CC2)[C@H]1O5 |  | 1.71 nM | Active | 0.04 mg/kg | 9.5 |  |  | 0.1 nM | 
3 | CCCCCCS[C@@H]1CC[C@@]2(O)[C@H]3Cc4ccc(O)c5c4[C@@]2(CCN3CC2CC2)[C@H]1O5 |  |  |  |  |  |  | 15.8 mg/kg |  | 38%
4 | O=C(/C=C/c1ccoc1)N[C@@H]1CC[C@@]2(O)[C@H]3Cc4ccc(O)c5c4[C@@]2(CCN3CC2CC2)[C@H]1O5 |  | 0.44 nM |  |  |  | 8100 nM | 0.95 mg/kg | 0.869 nM | 
5 | CN(C(=O)/C=C/c1cccc(F)c1)[C@@H]1CC[C@@]2(O)[C@H]3Cc4ccc(O)c5c4[C@@]2(CCN3CC2CC2)[C@H]1O5 |  | 2.37 nM | Active | 0.007 mg/kg | 3.7 | 276 nM |  | 1.6 nM | 
6 | CN(C(=O)/C=C/c1ccoc1)[C@@H]1CC[C@@]2(O)[C@H]3Cc4ccc(O)c5c4[C@@]2(CCN3)[C@H]1O5 |  |  |  |  |  |  | 7.07 mg/kg |  | 
7 | COc1cccc(/C=C/C(=O)N(C)[C@@H]2CC[C@@]3(O)[C@H]4Cc5ccc(O)c6c5[C@@]3(CCN4CC3CC3)[C@H]2O6)c1 | 60.9 nM | 1.6 nM | Active | 0.0048 mg/kg | 4.4 | 96.4 nM | 0.0011 mg/kg | 0.75 nM | 
8 | CN(C(=O)/C=C/c1ccc(C(F)(F)F)cc1)[C@@H]1CC[C@@]2(O)[C@H]3Cc4ccc(O)c5c4[C@@]2(CCN3CC2CC2)[C@H]1O5 | 524 nM | 0.2 nM | Active | 0.026 mg/kg | 1.1 | 78 nM |  | 0.07 nM | 
9 | CN(C(=O)/C=C/c1ccccc1)[C@@H]1CC[C@@]2(O)[C@H]3Cc4ccc(O)c5c4[C@@]2(CCN3CC2CC2)[C@H]1O5 | 922 nM | 0.861 nM | Active | 0.011 mg/kg | 5.5 | 263 nM | 0.002 mg/kg | 0.166 nM | 
10 | CN(C(=O)/C=C/c1ccccc1)[C@H]1CC[C@@]2(O)[C@H]3Cc4ccc(O)c5c4[C@@]2(CCN3CC2CC2)[C@H]1O5 | 14000 nM | 0.16 nM | Active | 0.032 mg/kg | 9.7 | 41.6 nM | 0.0033 mg/kg | 0.42 nM | 
11 | CN(C(=O)/C=C/c1cccc(C(F)(F)F)c1)[C@@H]1CC[C@@]2(O)[C@H]3Cc4ccc(O)c5c4[C@@]2(CCN3CC2CC2)[C@H]1O5 |  | 3.2 nM |  | 0.034 mg/kg | 7.4 | 291 nM |  | 0.47 nM | 
12 | CN(C(=O)/C=C/c1ccoc1)[C@@H]1CC[C@@]2(O)[C@H]3Cc4ccc(N)c5c4[C@@]2(CCN3CC2CC2)[C@H]1O5 |  |  |  |  |  |  | 0.2 mg/kg |  | 
13 | Cc1cccc(/C=C/C(=O)N(C)[C@@H]2CC[C@@]3(O)[C@H]4Cc5ccc(O)c6c5[C@@]3(CCN4CC3CC3)[C@H]2O6)c1 | 1780 nM | 1.95 nM | Active | 0.064 mg/kg | 9.7 | 64.5 nM |  | 0.32 nM | 
14 | CN(C(=O)/C=C/c1ccoc1)[C@@H]1CC[C@@]2(O)[C@H]3Cc4cccc5c4[C@@]2(CCN3CC2CC2)[C@H]1O5 | 12 nM | 0.07 nM |  |  |  | 8.4 nM |  | 27.2 nM | 
15 | CCC/C=C/C(=O)N(C)[C@@H]1CC[C@@]2(O)[C@H]3Cc4ccc(O)c5c4[C@@]2(CCN3CC2CC2)[C@H]1O5 | 1800 nM | 0.072 nM |  | 0.21 mg/kg | 8.8 |  |  | 0.647 nM | 
16 | CN(C(=O)/C=C/c1cccc([N+](=O)[O-])c1)[C@@H]1CC[C@@]2(O)[C@H]3Cc4ccc(O)c5c4[C@@]2(CCN3CC2CC2)[C@H]1O5 | 185 nM | 1.4 nM |  | 0.22 mg/kg | 12.9 | 89 nM |  | 0.23 nM | 
